In ChEMBL document CHEMBL1141320, “Antioxidant flavonoid glycosides from aerial parts of the fern Abacopteris penangiana” (J Nat Prod, 2007) one finds Activity data, which are given here for 13 compounds.

Activity calls are given as the source filed them. The calls are words filed in the database; no cut-off is given here.

The experiment is described as follows: Antioxidant activity assessed as ABTS radical scavenging activity after 15 mins by TEAC assay. In kind it is functional. An outline of the steps: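 ABTS (7 mM in water) oxidized with potassium persulfate (2.45 mM final), kept dark at room temperature 16 h, diluted with water to A734 0.700 ± 0.003. Sample added to diluted ABTS•+ (0–20 µM final); A734 decrease read after 15 min. Triplicate, with solvent blanks. Percent inhibition plotted against concentration alongside Trolox standard; TEAC = Trolox concentration matching antioxidant potential of 1 mM sample.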
As to `Cc1c(O)c(C)c2c3c1O[C@@H]1O[C@H](CO)[C@@H](O)[C@H](O)[C@H]1O[C@H]3C[C@@H](c1ccc(O)cc1)O2`, the Activity stood at 1.44 mM.
Turning to `COc1ccc([C@@H]2C[C@H]3O[C@H]4[C@H](Oc5c(C)c(O)c(C)c(c53)O2)O[C@H](CO)[C@@H](O)[C@@H]4O)cc1`, the Activity was 1.36 mM.
`COc1ccc([C@@H]2C[C@@H]3O[C@H]4[C@H](Oc5c(C)c(O)c(C)c(c53)O2)O[C@H](CO)[C@@H](O)[C@@H]4O)cc1`: the Activity is 1.1 mM.
Under `COCc1c(O)c(C)c2c3c1O[C@@H]1O[C@H](CO)[C@@H](O)[C@H](O)[C@H]1O[C@@H]3C[C@@H](c1ccc(OC)cc1)O2` stands 1.03 mM; under `Cc1c(O)c(C)c2c3c1O[C@@H]1O[C@H](CO)[C@@H](O)[C@H](O)[C@H]1O[C@@H]3C[C@@H](c1ccc(O)cc1)O2`, 1.32 mM.
With `COc1ccc([C@@H]2C[C@@H](O)c3c(c(C)c(O[C@@H]4O[C@H](CO)[C@@H](O)[C@H](O)[C@H]4O)c(CO)c3O[C@@H]3O[C@H](CO)[C@@H](O)[C@H](O)[C@H]3O)O2)cc1`, the outcome was inactive.
In the case of `COc1ccc([C@@H]2C[C@@H](O)c3c(O[C@@H]4O[C@H](CO)[C@@H](O)[C@H](O)[C@H]4O)c(C)c(O[C@@H]4O[C@H](CO)[C@@H](O)[C@H](O)[C@H]4O)c(C)c3O2)cc1`, the result was inactive.
On to `COc1ccc([C@@H]2C[C@H]3O[C@H]4[C@H](Oc5c(C)c(O[C@@H]6O[C@H](CO)[C@@H](O)[C@H](O)[C@H]6O)c(C)c(c53)O2)O[C@H](CO)[C@@H](O)[C@@H]4O)cc1`, for which the result was inactive.
For the compound `COCc1c(O)c(C)c2c3c1O[C@@H]1O[C@H](CO)[C@@H](O)[C@H](O)[C@H]1O[C@@H]3C[C@@H](c1ccc(O)cc1)O2`, the Activity was found to be 1.51 mM.
Under `O=c1c(O)c(-c2ccc(O)c(O)c2)oc2cc(O)cc(O)c12` stands 3.74 mM; under `O=c1c(O[C@@H]2O[C@H](CO)[C@@H](O)[C@H](O)[C@H]2O)c(-c2ccc(O)c(O)c2)oc2cc(O)cc(O)c12`, 1.91 mM.
For `O=c1c(O[C@@H]2O[C@H](CO)[C@@H](O)[C@H](O)[C@H]2O)c(-c2ccc(O)cc2)oc2cc(O)cc(O)c12`, the Activity was 1.46 mM.
`Cc1c(O[C@@H]2O[C@H](CO)[C@@H](O)[C@H](O)[C@H]2O)c(CO)c(O[C@@H]2O[C@H](CO)[C@@H](O)[C@H](O)[C@H]2O)c2c1O[C@H](c1ccc(O)cc1)C[C@H]2O`: the Activity came to 1.17 mM.
